Compound activity (PubChem)
SKKanGAS inh – inhibitors of SKKanGAS S. pyogenes growth in kanamycin (SK-promoter or general growth effect) | BacTiter-Glo, 6 h | inhibition, % at 7.5 µM | 1.3% of 300,000 active | AID 1662;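 active means mean replicate score, as percent of positive control median, at least 50; inconclusive means mean below 50 but one replicate at or above 50; inactive means mean and every replicate below 50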;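 further: strain carries kanamycin resistance gene driven by streptokinase promoter and grows in 40 µg/ml kanamycin; loss of luminescence reflects streptokinase promoter inhibition or plain growth inhibition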
PfHsp90 yeast 2 – reduces growth (ATP signal) of yeast expressing P. falciparum Hsp90; AID 504621; inhibition, % at 9.4 µM; 0.32% of 310,000 active; S. cerevisiae expressing PfHsp90, BacTiter-Glo ATP, 48 h; yeast lacking PDR1 and PDR3 efflux regulators;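 active means every replicate shows inhibition above about 80%, whatever the replicate mean, limit read from the data; inconclusive means mean inhibition reaches the set limit but some replicate falls short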
Beta apoptosis – blocks beta cell apoptosis; INS-1E cytokine-induced death, ATP luminescence, 48 h; percent of positive-control rescue, neutral wells zero; protection from apoptosis, % (concentration not given with the values); 0.8% of 300,000 active; AID 435005;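 active means Every replicate reaches about 75%, or at least half do and their mean reaches it too, limit read from the data; inconclusive means At least half of replicates reach the limit but their mean does not; inactive means Under half of replicates reach the limit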;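 further: higher means more ATP so stronger rescue from cytokine killing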
CSC inhib – cancer stem cell inhibition; cancer stem cell-like cells viability, luminescence; AID 2717; inhibition, % at 7.5 µM; 1.1% of 300,000 active; in the data active means inhibition above about 75%; inconclusive means no clear call, values can overlap the other calls; tested in HMLE shEcad cells
HIF activator – HIF pathway transcriptional activation; activation, % at 7.5 µM (by protocol); 0.32% of 300,000 active; U2OS HRE-luciferase reporter, luminescence; normalized: DMSO 0%, desferrioxamine 100%; AID 1910;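 active means mean activation of at least 10% of the iron chelator positive control signal, with at least half of replicates also reaching 10%; inconclusive means mean and replicate majority disagree about reaching 10%; inactive means mean and most replicates under 10%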
T cruzi repl – T. cruzi replication inhibition; T. cruzi beta-gal in NIH3T3, luminescence, 90 h; inhibition, % (no concentration beside the values); 1.4% of 300,000 active;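 active means mean inhibition across valid replicates above about 55%, limit read from the data; inconclusive means mean below that limit but half or more replicates reach it; inactive means mean below it, under half of replicates reach it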;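 further: signal also drops with host cell toxicity which is not excluded here; higher percent means less beta-gal luminescence so fewer parasites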
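System: Mouse NIH/3T3 fibroblasts infected with β-gal-expressing T. cruzi Tulahuen C4 | Quantity: NIH/3T3 cells, 5,000 per well | Reagent: 5000 reporter trypomastigotes per well | Dosing: Compound pinned at 50 nL/well, DMSO | Schedule: 3 h host attachment, then at least 90 h co-culture | Detection: GalScreen luminescence, 60 min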
Numbers stand for hits; . = inactive; ? = inconclusive; / = not tested or not shown. Sampled rows, rich in hits. Any-hit rate of the full collection: about 3.6%.

SMILES	SKKanGAS inh	PfHsp90 yeast 2	Beta apoptosis	CSC inhib	HIF activator	T cruzi repl
CC(=O)NCC1CCCN(C(=O)c2ccc(OC3CCN(Cc4ccccn4)CC3)cc2)C1 (centres undefined)	.	.	/	/	.	.
O=C(COc1cccc(Br)c1)NN=C1c2ccccc2-c2ccccc21	.	.	.	.	.	.
N#Cc1c2ccc([N+](=O)[O-])cc2[n+]([O-])n1-c1ccccc1	/	91	101	/	/	/
COc1ccc(-c2csc(Nc3ccc(S(=O)(=O)Nc4cc(C)on4)cc3)n2)cc1C	68.3	.	/	.	.	.
CC(C)(C)OC(=O)C[C@@H]1C/C=C\C[C@@H](CC(=O)N[C@@H](CO)Cc2ccccc2)C(=O)N2CCC[C@@H]2COC1=O	/	.	.	.	/	/
Cc1ccc2c(=O)n3c(nc2c1)C(Cc1ccc(O)cc1)NC(=O)c1ccc(Cl)cc1-3 (centres undefined)	/	/	.	.	/	/
N#Cc1ccc(/C=N/N=C(N)N)cc1	.	.	.	.	.	.
NC(N)=N/N=C/c1ccc(Br)cc1	.	.	.	.	.	67
O=C(c1cc([N+](=O)[O-])ccc1Cl)N1CCN(Cc2ccc3c(c2)OCO3)CC1	.	.	.	.	.	.
O=C(c1ccc(Cl)cc1)c1cnc(-c2ccccc2)s1	/	.	/	/	/	/
CCC(C)NC(=O)CCS(=O)(=O)c1ccc2c(c1)n(C)c(=O)c(=O)n2C (centres undefined)	.	.	.	.	/	.
O=C(/C=C/c1ccc([N+](=O)[O-])cc1)NCc1cccnc1	.	/	95	.	.	.
COc1ccc(-c2oc3ccc(N4CCOCC4)cc3c2C#CC2(O)CCCCC2)cc1	69	.	/	.	.	.
CN(Cc1ccccc1)C(=O)c1ccc(NC(=O)Cc2ccc(NC(=O)C3CCN(C(=O)c4ccccc4)CC3)cc2)cc1	/	.	/	/	/	/
CCCCN(C(=O)CCC(=O)Nc1cc(C)on1)C(C(=O)NC1CCCC1)c1ccccc1OCC (centres undefined)	.	.	.	/	.	.
CSc1ncc(CN2CCc3c([nH]c4ccccc34)C2c2cccc(O)c2)cn1 (centres undefined)	.	.	.	.	.	.
CCOc1ccc(C(=O)NC(=S)Nc2cccc(NC(=O)c3ccco3)c2)cc1[N+](=O)[O-]	65	.	.	.	?	.
CCOC(=O)C1=C(c2ccccc2)O/C(=C(\C(=O)OC)C(F)(F)F)S1	.	.	.	.	.	.
Cc1ccc(C(=O)N2CCOCC2)cc1S(=O)(=O)N1CCOCC1	51	.	/	.	.	.
CCOc1ccc(/C=N/NC(=S)NC2CC3C=CC2C3)cc1 (centres undefined)	64	.	.	.	.	.
O=C(c1cc(S(=O)(=O)N2CCOCC2)c(Cl)cc1Cl)N1CCN(S(=O)(=O)c2cccc(F)c2)CC1	/	/	.	.	/	/
COc1cc(C(C)=O)ccc1OCC(=O)OC(C)C(=O)c1ccc(F)cc1 (centres undefined)	/	/	.	.	/	/
COc1ccc(C(=O)Nc2ccc3c(c2)C(=O)c2ccccc2C3=O)cc1OC	.	.	.	.	.	.
CCOC(=O)C(=Cc1ccc(F)cc1)C(=O)OCC	.	/	.	96	.	.
O=C(COC(=O)c1cn(-c2ccccc2)nc1-c1ccccc1)c1cccc([N+](=O)[O-])c1	.	.	102	.	.	.
SMILES	SKKanGAS inh	PfHsp90 yeast 2	Beta apoptosis	CSC inhib	HIF activator	T cruzi repl
COc1ccc(CNS(=O)(=O)c2ccc3c(c2)NC(=O)C(C)S3)cc1 (centres undefined)	.	.	.	.	.	.
Cc1ccc(Sc2ccc(CN3CCCC3)cc2[N+](=O)[O-])cc1	.	.	.	.	.	88
CCN(c1ccccc1)S(=O)(=O)c1ccc(OC)c(NC(=O)C2=NN(c3ccccc3)C(=O)CC2)c1	/	.	/	/	/	/
CCOCCCNC(=O)CN1C(=O)c2ccccc2Sc2ncccc21	.	.	.	.	.	.
Fc1ccc(COc2cccc(CNCc3ccncc3)c2)cc1	.	.	.	.	.	60
O=c1oc2ccccc2c2c1C(c1ccc(Cl)cc1)Nc1ccc3ccccc3c1-2 (centres undefined)	.	.	.	.	.	.
COc1cccc(/C=N/NC(=O)C(=O)Nc2ccccc2OC(F)(F)C(F)F)c1O	.	92	82	108	26	.
Cc1ccc(NC(=O)c2cc(N3C(=O)C=CC3=O)ccc2Cl)cc1C	.	110	/	.	.	.
Cc1nc(NC(=O)c2ccco2)sc1-c1csc(Nc2ccc(Cl)cc2Cl)n1	.	.	.	.	.	59.1
COc1cc(C2NC(=O)NC3=C2C(=O)OC3)cc(OC)c1OC (centres undefined)	.	.	.	.	.	.
COCCN(C(=S)Nc1c(C)cccc1C)C(C)c1cccs1 (centres undefined)	.	.	.	.	.	.
CN(CC(=O)Nc1cccc(F)c1)C(=O)c1cn(-c2ccccc2)nc1-c1cccs1	.	.	.	.	.	.
CC1CCC(C(C)C)C(OC(=O)COC(=O)c2ccc(=O)[nH]c2)C1 (centres undefined)	.	.	.	.	.	.
O=C1/C(=C/c2ccncc2)CCC/C1=C\c1ccncc1	.	101.8	/	/	.	.
COC(=O)[C@H](CCSC)NC(=O)c1cccnc1SC	.	.	.	.	633	.
Cc1noc(C)c1COc1ccc(C(=O)N2CCN(S(=O)(=O)c3ccc(F)cc3)CC2)cc1	/	.	/	/	/	/
CC(C)(C)c1ccc(C(=O)N2CCN(c3ncccn3)CC2)cc1	.	.	.	.	.	.
CC(C)NC(=O)N(C)C[C@H]1Oc2c(NC(=O)Nc3ccccc3)cccc2C(=O)N([C@H](C)CO)C[C@@H]1C	/	.	.	/	/	/
CC1CCCC(NC(=S)Nc2ccc(SC(F)F)cc2)C1C (centres undefined)	108	.	.	?	.	.
CCCCCCCNC(=O)C1(CC2CC(c3cccc(Br)c3)=NO2)CCN(C(=O)c2ccccc2)CC1 (centres undefined)	.	.	.	.	.	61
O=C(c1cc(N2CCOCC2)c(F)cc1[N+](=O)[O-])N1CCOCC1	.	.	.	.	.	.
CN(CC(=O)Nc1ccc(S(=O)(=O)N2CCCC2)cc1)Cc1ccc(Cl)cc1	.	.	.	.	.	57
CN(C)CCN(C(=O)c1ccc(S(=O)(=O)N2CCCC2)cc1)c1nc2ccc(Br)cc2s1	.	.	.	.	.	57
CCN(CC)CCN1C(=O)/C(=C\c2ccc(Cl)c([N+](=O)[O-])c2)SC1=Nc1ccc(OC)cc1	.	.	.	?	.	57
CC1=C(CO)C(=O)OC([C@@H](C)C2CC[C@H]3C4C[C@H]5O[C@]56[C@@H](O)C=CC(=O)[C@]6(C)C4CC[C@]23C)C1 (some centres undefined)	.	.	109	99	.	.
COc1cccc([C@@H]2Oc3ccc(OC)cc3C(=O)[C@H]2OC(=O)NCc2ccc3c(c2)OCO3)c1	.	/	.	.	.	.
COc1ccc(O)c(C(=O)c2cc(SCC(=O)O)c3nc4sc5c(c4c(=O)n3c2)CCCC5)c1	52	.	.	.	.	.
COc1ccc(-c2c([C@H]3[C@H]4C=CC[C@@H](C)[C@@H]4C(=O)N3Cc3ccccc3)ccc3ccccc23)cc1	.	.	107	.	.	.
COc1ccccc1C(=O)Nc1nc2ccccc2[nH]1	90	99	93	95	.	.
